Reference: ChEMBL document CHEMBL5029176, “Targeting Oncogenic Src Homology 2 Domain-Containing Phosphatase 2 (SHP2) by Inhibiting Its Protein-Protein Interactions” (J Med Chem, 2021)
Calls of active or inactive are those of the source. The calls are words filed in the database; no cut-off is given here. Where a SMILES comes first, the peptide text is derived from it.

Assays:
[1] = Stability in human serum assessed as degradation after 24 hrs by HPLC analysis; format: ADME, cell-free; details: read-out: Drug degradation
In short: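 Peptide stock in DMSO (5 mg/mL), 20 μL added to 1 mL 25 mM HEPES pH 7.6 plus 250 μL human serum at 37 °C; aliquots taken over 24 h, quenched in ethanol on ice, centrifuged, supernatant analysed by HPLC and HPLC-MS; peptide-buffer-ethanol controls run in parallel.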

[2] = Stability in human serum assessed as degradation after 3 hrs by HPLC analysis; format: ADME, cell-free; details: read-out: Drug degradation
In short: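 Peptide DMSO stock (5 mg/mL) added to 25 mM HEPES pH 7.6 with human serum (1 mL buffer + 250 μL serum) at 37 °C; followed 24 h. Aliquots withdrawn at fixed intervals, quenched in absolute ethanol, 15 min on ice, centrifuged; supernatant analysed by HPLC and HPLC-MS. Peptide/buffer/ethanol samples run in parallel.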

[3] = tested on: T1, Tyrosine-protein phosphatase non-receptor type 11 (Homo sapiens), Q06124 [E76K]; test: Activation of human His-tagged SHP2 E76K mutant expressed in Escherichia coli (DE3) Rosetta2 competent cells using p-nitrophenyl phosphate as substrate at 10 uM measured after 30 mins
T1 sequence (whole entry): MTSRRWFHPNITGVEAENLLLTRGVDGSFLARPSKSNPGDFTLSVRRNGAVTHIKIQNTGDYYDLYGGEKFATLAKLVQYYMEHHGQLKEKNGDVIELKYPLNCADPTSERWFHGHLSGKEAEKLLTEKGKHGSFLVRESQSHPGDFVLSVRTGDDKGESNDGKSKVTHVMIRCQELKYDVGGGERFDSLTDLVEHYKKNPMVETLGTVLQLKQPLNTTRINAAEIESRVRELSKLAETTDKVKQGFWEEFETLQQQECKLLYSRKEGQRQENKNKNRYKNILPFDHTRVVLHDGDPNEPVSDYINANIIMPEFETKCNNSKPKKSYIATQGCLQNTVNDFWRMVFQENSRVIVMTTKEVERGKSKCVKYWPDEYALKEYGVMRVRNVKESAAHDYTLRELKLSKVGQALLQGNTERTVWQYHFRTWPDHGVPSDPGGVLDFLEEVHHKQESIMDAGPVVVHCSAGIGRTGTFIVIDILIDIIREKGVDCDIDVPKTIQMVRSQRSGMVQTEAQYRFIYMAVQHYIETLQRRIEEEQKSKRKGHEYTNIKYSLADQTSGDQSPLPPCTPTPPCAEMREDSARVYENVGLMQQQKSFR
In short: (§1)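 Recombinant full-length SHP2 (wild type or mutant), His-tagged, Ni-NTA then anion-exchange and gel-filtration purified; 20 pmol in 200 μL buffer with 20 mM p-nitrophenyl phosphate, basal or stimulated with bisphosphorylated BTAM peptide; 30 min at 30 °C; phosphate release read at 405 nm; three replicates.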

Homo sapiens [4] = species on record: Homo sapiens; test: Activation of human His-tagged SHP2 E76V mutant expressed in Escherichia coli (DE3) Rosetta2 competent cells using p-nitrophenyl phosphate as substrate at 10 uM measured after 30 mins; in short: as §1
Danio rerio [5] = species on record: Danio rerio; test: Induction of phenotypic defect in Zebrafish injected with wild type Shp2a at 3 uM measured after 11 hrs post fertilization by stereomicroscopic analysis; format: organism-based; details: in vivo
In short: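 Wild-type Shp2 mRNA (120 ng/μL) co-injected with peptide at final 3 μM into one-cell zebrafish embryos; GFP-positive embryos imaged laterally at 11 hpf by stereomicroscope; shape scored as long/short axis ratio.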

Homo sapiens [6] = species on record: Homo sapiens; test: Activation of human His-tagged SHP2 A27S mutant expressed in Escherichia coli (DE3) Rosetta2 competent cells using p-nitrophenyl phosphate as substrate at 10 uM measured after 30 mins; in short: as §1
Danio rerio [7] = species on record: Danio rerio; test: Reversal of Shp2a-D61G-induced phenotypic defect in Zebrafish at 5 uM by stereomicroscopic analysis; format: functional, organism-based
In short: (§2)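 One-cell zebrafish embryos microinjected (~1 nL) with 120 ng/μL mRNA for GFP-2A-Shp2-D61G or wild-type Shp2, with or without peptide at final 0.3, 3 or 5 μM (assuming ~500 nL embryo volume); GFP-expressing embryos selected, imaged laterally at 11 hpf by stereomicroscope; ovality as long/short axis ratio; survival followed through development; non-injected embryos as control.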

Homo sapiens [8] = species on record: Homo sapiens; test: Activation of human His-tagged SHP2 D61H mutant expressed in Escherichia coli (DE3) Rosetta2 competent cells using p-nitrophenyl phosphate as substrate at 10 uM measured after 30 mins; in short: as §1
Danio rerio [9] = species on record: Danio rerio; test: Reversal of Shp2a-D61G-induced gastrulation defect in Zebrafish assessed as reduction in major/minor axis ratios by stereomicroscopic analysis; format: functional, organism-based; details: dose 0.3-5 µM; in short: as §2
[10] = Stability in DMEM buffer after 3 days by HPLC analysis; format: physicochemical; details: 72 h, time 3 day
In short: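 Same set-up as serum test but in DMEM, followed 72 h at 37 °C; monitored by HPLC with 5–50% B over 20 min.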

Danio rerio [11] = species on record: Danio rerio; test: Improvement in survival of wild type Shp2a-injected Zebrafish embryos at 3 uM after 11 hrs post fertilization by stereomicroscopic analysis; format: functional, organism-based; details: Embryo; in short: as §2
Danio rerio [12] = species on record: Danio rerio; test: Improvement in survival of Shp2a-D61G-injected Zebrafish embryos at 0.3 to 5 uM after 11 hrs post fertilization by stereomicroscopic analysis; format: functional, organism-based; details: Embryo, dose 0.3-5 µM; in short: as §2
Homo sapiens [13] = species on record: Homo sapiens; test: Activation of human His-tagged SHP2 F71I mutant expressed in Escherichia coli (DE3) Rosetta2 competent cells using p-nitrophenyl phosphate as substrate at 10 uM measured after 30 mins; in short: as §1

Row | Compound | metabolised at 24 h [1] | metabolised at 3 h [2] | Activity [3] | Activity (Homo sapiens [4]) | Activity (Danio rerio [5]) | Activity (Homo sapiens [6]) | Activity (Danio rerio [7]) | Activity (Homo sapiens [8]) | Activity (Danio rerio [9]) | Stability [10] | Activity (Danio rerio [11]) | Activity (Danio rerio [12]) | Activity (Homo sapiens [13])
1 | CC[C@H](C)[C@H](NC(=O)[C@H](Cc1ccc(OP(=O)(O)O)cc1)NC(=O)[C@H](CC(N)=O)NC(=O)[C@H](CC(C)C)NC(C)=O)C(=O)N[C@@H](CC(=O)O)C(=O)N[C@@H](CC(C)C)C(=O)N[C@@H](CC(=O)O)C(=O)N[C@@H](Cc1c[nH]c2ccccc12)C(N)=O | < 50% | – | – | – | – | – | – | – | – | – | – | – | –
2 | CC[C@H](C)[C@H](NC(=O)[C@H](C)NC(=O)[C@H](CCCCN)NC(=O)CNC(=O)[C@H](Cc1ccc(O)cc1)NC(=O)[C@H](Cc1ccc(O)cc1)NC(=O)[C@H](CCCCN)NC(=O)[C@H](Cc1ccccc1)NC(=O)[C@@H](N)Cc1c[nH]c2ccccc12)C(=O)N[C@@H](Cc1ccc(O)cc1)C(=O)O (H-WFKYYGKAIY-OH) | – | 100% | – | – | – | – | – | – | – | – | – | – | –
3 | CC[C@H](C)[C@H](NC(=O)[C@H](Cc1ccc(C(F)(F)P(=O)(O)O)cc1)NC(=O)[C@H](CC(N)=O)NC(=O)[C@H](CC(C)C)NC(=O)CNC(C)=O)C(=O)N[C@@H](CC(=O)O)C(=O)N[C@@H](CC(C)C)C(=O)N[C@@H](CC(=O)O)C(=O)N[C@@H](Cc1c[nH]c2ccccc12)C(N)=O | < 50% | – | inactive | inactive | Non-Toxic | inactive | Active | inactive | Dose-Dependent Effect | Stable | inactive | Dose-Dependent Effect | inactive
